We go through 34 compounds from PubChem BioAssay AID743256 (The Scripps Research Institute Molecular Screening Center, 2014).

The structures appear in SMILES notation. The campaign covered roughly 2,900 compounds. About 1,300 (45%) were called active.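 Rule for the calls: active = mean inhibition over the triplicate runs exceeds the activity threshold set in the earlier primary screen (cut at about 20% in these data); inactive = the rest.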 So high a share suggests a set chosen from earlier hits. The list is a sample of the results.

Chain of Disintegrin and metalloproteinase domain-containing protein 10 (Homo sapiens) (O14672 214-748 limits assumed): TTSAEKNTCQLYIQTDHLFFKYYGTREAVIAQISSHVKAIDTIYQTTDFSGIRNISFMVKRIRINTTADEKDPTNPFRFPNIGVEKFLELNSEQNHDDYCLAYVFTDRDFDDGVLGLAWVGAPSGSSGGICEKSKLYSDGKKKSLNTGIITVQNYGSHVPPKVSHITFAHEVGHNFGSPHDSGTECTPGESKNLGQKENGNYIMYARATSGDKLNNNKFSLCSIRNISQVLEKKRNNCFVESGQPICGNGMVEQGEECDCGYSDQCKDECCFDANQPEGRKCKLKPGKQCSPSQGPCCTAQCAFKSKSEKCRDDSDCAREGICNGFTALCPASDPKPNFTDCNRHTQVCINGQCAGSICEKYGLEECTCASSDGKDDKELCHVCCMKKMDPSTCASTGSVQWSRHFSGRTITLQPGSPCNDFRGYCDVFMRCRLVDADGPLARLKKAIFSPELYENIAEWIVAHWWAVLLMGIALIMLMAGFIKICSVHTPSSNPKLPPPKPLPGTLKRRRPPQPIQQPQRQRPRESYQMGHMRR

This assay has as its target Disintegrin and metalloproteinase domain-containing protein 10 (Homo sapiens) (UniProt O14672). As to the kind of experiment: blockers of ADAM10 peptide cleavage – biochemical, FRET, human ADAM10, counter-screen for ADAM17 exosite inhibitor project (AID 743256).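 Note: 0% = DMSO wells and 100% = marimastat wells.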 The following applies: recombinant ADAM10, EDANS/DABCYL FRET peptide cleavage, 3 h; at 6.95 µM; active compounds read high. In short, it runs like this:
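System: ADAM10; Buffer or medium: HEPES/Brij buffer, pH 7.5; Also added: DM2 FRET peptide substrate; Compound dosing: single nominal concentration per compound; Times: 30 min plus 3 h, 25 °C; Detection: EDANS fluorescence, excitation 359 nm, emission 460 nm; Read-out basis: percent inhibition scaled between DMSO and marimastat control wells; Benchmarks: marimastat and DMSO wells.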
(In general: A counterscreen serves to expose hits that act by an unwanted route or on another target.)
The inhibition is the drop in the measured response relative to a control, in per cent. With `COc1ccc(CN(C)C(=O)CC(c2ccccc2)c2ccccc2)cc1`, the inhibition is 7.1% (inactive).

With `O=C(OCc1ccc(-c2ccccc2)cc1)c1cccc(O)c1`, the inhibition was 22.9% (active).

Take `Cc1ccc(-c2n[nH]c(=S)n2/N=C/c2cc3c(cc2[N+](=O)[O-])OCO3)cc1`: the inhibition is 4.16% (inactive).

For the compound `O=C(Nn1c(SCc2ccc([N+](=O)[O-])cc2)nc2ccccc2c1=O)c1ccc(F)cc1`, the inhibition is 30.6% (active).

In the case of `CCOc1ccccc1CNS(=O)(=O)c1cc(-c2cc(C)no2)ccc1C`, the inhibition was 1.34% (inactive).

For the compound `COc1ccc([C@@H]2[C@@H]3C(=O)N(C(C)(C)C)C(=O)[C@@H]3[C@]3(Cc4ccccc4)C(=O)N(c4cccc(Br)c4)C(=O)N23)cc1`, the inhibition is 28.6% (active).

Regarding `O=C(Nc1ccc(C(=O)NCc2ccccc2Cl)cc1)C1=CSCCO1`, the inhibition was 9.95% (inactive).

As to `FC(F)(F)Oc1ccccc1C(c1nnnn1C1CCCCC1)N1CCN(C/C=C/c2ccccc2)CC1` (centres undefined), the inhibition is 17.1% (inactive).

Regarding `Cc1ccc(S(=O)(=O)NCCSc2ccccc2)cc1[N+](=O)[O-]`, the inhibition was 6.91% (inactive).

Consider `O=C(CSc1nnc(Nc2ccccc2)s1)Nc1cccnc1Cl`, for which the inhibition is 10.6% (inactive).

As for `Cc1cc(C)cc(NS(=O)(=O)c2ccc(Oc3ncc(C(F)(F)F)cc3Cl)cc2)c1`, the inhibition was 39% (active).

`Cn1nc(C(F)(F)F)c(C(=O)Nc2cccc(C(F)(F)F)c2)c1SCc1ccc(Cl)cc1`: the inhibition was 37.8% (active).

As to `C=CC(COCc1ccccc1)N(CC(=O)OC)S(=O)(=O)c1cc(Br)ccc1OC` (centres undefined), the inhibition is 13.2% (inactive).

Regarding `CC(C)N(C(=O)[C@H]1C[C@H](CC(=O)NC(C)(C)C)C(=O)N2CCc3c([nH]c4ccc(Cl)cc34)[C@]12C)C(C)C`, the inhibition was 15.5% (inactive).

With `S=C(NCc1ccc(Cl)cc1)NC12CC3CC(CC(C3)C1)C2`, the inhibition was 22.6% (active).

Turning to `O=C1[C@H]2[C@@H](c3ccc(C(F)(F)F)cc3)N[C@]3(CCCN(Cc4ccc(Br)cc4)C3=O)[C@H]2C(=O)N1Cc1ccccc1`, the inhibition is 32.2% (active).

For `CCOC(=O)c1cccc(NC(=O)CN(C)S(=O)(=O)c2ccc(-c3cocn3)s2)c1`, the inhibition was 4.04% (inactive).

Consider `O=C(CSc1nc(-c2ccccc2)cs1)Nc1cccc([N+](=O)[O-])c1`, for which the inhibition was 24.3% (active).

In the case of `CCOc1ccc(OCC)c(-c2c(=O)n(OCc3ccc(Cl)cc3)c3ccccc3[n+]2[O-])c1`, the inhibition is -2.21% (inactive).

`O=C(CC1SC(=Nc2ccccc2)N(Cc2ccccn2)C1=O)Nc1cccc(Cl)c1` (centres undefined): the inhibition was 35% (active).

On to `CC(C)(C)c1ccc(S(=O)(=O)NCC2CCN(C(=O)C(=O)c3cc4ccccc4o3)CC2)cc1`, for which the inhibition was 24.1% (active).

For `COc1cc(C2CC(=O)N3CN(Cc4ccccc4)CSC3=C2C#N)ccc1OCc1ccccc1` (centres undefined), the inhibition was 26.5% (active).

For the compound `Cc1ccc(OCc2nnc(SC/C=C/c3ccccc3)n2Cc2ccco2)cc1`, the inhibition is 18.7% (inactive).

For the compound `CCOc1ccc(N2C(=O)CC(N(CCc3ccc(OC)c(OC)c3)C(=S)Nc3ccccc3)C2=O)cc1` (centres undefined), the inhibition was 4.08% (inactive).

With `COc1ccc(C(=O)NN2C(=O)C3C(c4ccccc4)C=CC(c4ccccc4)C3C2=O)cc1` (centres undefined), the inhibition is 25.6% (active).

On to `CC(C)C(=O)Nc1cccc(NC(=S)NC(=O)C(c2ccccc2)c2ccccc2)c1`, for which the inhibition was 31.3% (active).

Consider `C=CCC[C@@H](Cc1ccc(F)cc1)C(=O)O[C@H](CNC(=O)[C@H](CC=C)CC(=O)N(CCO)Cc1ccccc1)c1ccccc1`, for which the inhibition was 45.3% (active).

In the case of `Cc1onc(C(=O)NN)c1-c1csc(COc2ccccc2)n1`, the inhibition was -5.47% (inactive).

Regarding `Cc1sc2nc(SCC(=O)c3ccc(O)c(O)c3)n(Cc3ccco3)c(=O)c2c1C`, the inhibition was 16.8% (inactive).

For the compound `C[C@@H]1CN([C@H](C)CO)C(=O)c2cc(-c3ccc(F)cc3)cnc2O[C@H]1CN(C)C(=O)c1ccc(F)cc1`, the inhibition was 12.7% (inactive).

For `COc1ccc(-c2cc(C3CCN(c4ncccc4[N+](=O)[O-])CC3)[nH]n2)cc1`, the inhibition was 27.1% (active).

Turning to `COC(=O)c1c(C)[nH]c(C(=O)/C=C/c2ccc(Cl)cc2)c1C`, the inhibition was -38.4% (inactive).

In the case of `COc1ccc(C(=O)Nc2ccc(C3(C#N)CCCC3)cc2)cc1OC`, the inhibition is -1.52% (inactive).

`O=C(CN1CCN(c2nc(-c3ccccc3)cs2)CC1)NCc1ccc2c(c1)OCO2`: the inhibition was 24.1% (active).
